# Results: ChEMBL document CHEMBL3392987, “Novel synthetic coumarins that targets NF-κB in Hepatocellular carcinoma” (Bioorg Med Chem Lett, 2015)
# Active and inactive are the calls of the source. No cut-off for these calls is given here.
# Tests used:
# HepG2 [1] = assay: Cytotoxicity against human HepG2 cells after 24 to 72 hrs by MTT assay; format: functional, cell-based
# In short: (§1)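 HepG2 cells plated in triplicate and treated with a range of compound concentrations. MTT assay run after 24, 48 and 72 h. Data given as mean ± SD of triplicates, with p <0.05 flagged.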
# [2] = biological target: T1, Nuclear factor NF-kappa-B complex (Homo sapiens) (UniProt Q00653+P19838+Q04206); assay: Inhibition of NF-kappaB in human HepG2 cell extract assessed as reduction in cyclin D1 expression at 50 uM after 12 to 48 hrs by Western blotting; format: cell-based
# In short: (§2)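 HepG2 cells treated with 50 µM compound over a time course. Whole-cell extract (30 µg protein) resolved on 10% SDS–PAGE; membrane cut by molecular weight and probed for cyclin D1, Bcl-2, survivin or C-Myc. Blots stripped and reprobed for β-actin as loading control. Representative of two independent experiments.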
# [3] = biological target: T1, Nuclear factor NF-kappa-B complex (Homo sapiens); assay: Inhibition of NF-kappaB in human HepG2 cell extract assessed as reduction in survivin expression at 50 uM after 12 to 48 hrs by Western blotting; format: cell-based; in short: as §2
# HepG2 [4] = assay: Induction of apoptosis in human HepG2 cells assessed as PARP cleavage after 12 to 48 hrs by MTT assay; format: functional, cell-based; details: in the assay text read “by Western blotting” for “by MTT assay”
# In short: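 HepG2 cells treated with compound over a time course. Whole-cell extract (30 µg protein) resolved on 10% SDS–PAGE; membrane cut by molecular weight, probed for PARP, then probed for β-actin on the same blots as loading control.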
# Huh-7 = assay: Cytotoxicity against human HuH7 cells by MTT assay; format: functional, cell-based
# [5] = biological target: T1, Nuclear factor NF-kappa-B complex (Homo sapiens); assay: Inhibition of NF-kappaB in human HepG2 cell extract assessed as reduction in C-Myc expression at 50 uM after 12 to 48 hrs by Western blotting; format: cell-based; in short: as §2
# PLC-PRF-5 = assay: Cytotoxicity against human PLC/PRF/5 cells by MTT assay; format: functional, cell-based
# [6] = biological target: T1, Nuclear factor NF-kappa-B complex (Homo sapiens); assay: Inhibition of NF-kappaB DNA binding activity in human HepG2 cell nuclear extract at 50 uM by ELISA-based DNA binding assay; format: protein-complex assay; details: TDE = time-dependent effect
# In short: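 HepG2 cells treated with 50 µM compound over a time course, then nuclear extracts prepared. Extract protein (5 µg) tested in an ELISA-based TransAM NF-κB DNA-binding kit. Representative of two independent experiments.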
# HepG2 [7] = assay: Antiinvasive activity in CXCL12-induced human HepG2 cells at 50 uM after 8 hrs by matrigel invasion assay
# [8] = Cytotoxicity against human LO2 cells at 50 uM after 72 hrs by MTT assay; format: cell-based; details: l02, 72 h
# [9] = biological target: T1, Nuclear factor NF-kappa-B complex (Homo sapiens); assay: Inhibition of NF-kappaB in human HepG2 cell extract assessed as reduction in Bcl-2 expression at 50 uM after 12 to 48 hrs by Western blotting; format: cell-based; in short: as §2
# HepG2 [10] = assay: Cytotoxicity against human HepG2 cells at 5 to 15 uM by MTT assay; format: functional, cell-based; details: TDE = time-dependent effect; in short: as §1
# [11] = biological target: T1, Nuclear factor NF-kappa-B complex (Homo sapiens); assay: Inhibition of NF-kappaB in human HepG2 cell extract assessed as reduction in MMP12 expression at indicated concentrations by Western blotting
# HepG2 [12] = assay: Antiinvasive activity in CXCL12-induced human HepG2 cells at 50 uM after 8 hrs by in vitro migration assay
# T1 sequence (P19838 whole entry, looked up): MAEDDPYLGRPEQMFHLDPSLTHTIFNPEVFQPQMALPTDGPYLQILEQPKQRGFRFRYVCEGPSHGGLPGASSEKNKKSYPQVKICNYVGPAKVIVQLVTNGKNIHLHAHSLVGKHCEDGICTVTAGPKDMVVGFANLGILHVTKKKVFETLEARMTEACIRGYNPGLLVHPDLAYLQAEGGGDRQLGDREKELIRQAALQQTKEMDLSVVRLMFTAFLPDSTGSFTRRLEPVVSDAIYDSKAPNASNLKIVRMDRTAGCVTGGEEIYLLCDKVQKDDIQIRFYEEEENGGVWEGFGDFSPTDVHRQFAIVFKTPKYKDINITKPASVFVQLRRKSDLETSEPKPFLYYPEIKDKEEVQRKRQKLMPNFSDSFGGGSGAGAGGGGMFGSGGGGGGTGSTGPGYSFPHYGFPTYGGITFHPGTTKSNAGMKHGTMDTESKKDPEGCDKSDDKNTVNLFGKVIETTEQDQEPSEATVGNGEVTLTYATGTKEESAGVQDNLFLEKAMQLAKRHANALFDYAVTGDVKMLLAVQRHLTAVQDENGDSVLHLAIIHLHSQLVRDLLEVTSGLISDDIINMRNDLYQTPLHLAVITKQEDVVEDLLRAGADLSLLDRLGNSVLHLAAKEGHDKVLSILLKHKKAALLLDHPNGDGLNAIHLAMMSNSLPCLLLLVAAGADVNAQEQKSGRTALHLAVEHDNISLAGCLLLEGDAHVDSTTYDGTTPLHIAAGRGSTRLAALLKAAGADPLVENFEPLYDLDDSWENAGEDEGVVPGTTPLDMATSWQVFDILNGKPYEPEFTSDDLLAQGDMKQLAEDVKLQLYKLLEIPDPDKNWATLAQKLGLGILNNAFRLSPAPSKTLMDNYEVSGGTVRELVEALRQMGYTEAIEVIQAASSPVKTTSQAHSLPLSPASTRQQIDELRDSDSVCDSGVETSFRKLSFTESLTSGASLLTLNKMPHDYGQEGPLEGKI
# T1 sequence (Q00653 whole entry, looked up): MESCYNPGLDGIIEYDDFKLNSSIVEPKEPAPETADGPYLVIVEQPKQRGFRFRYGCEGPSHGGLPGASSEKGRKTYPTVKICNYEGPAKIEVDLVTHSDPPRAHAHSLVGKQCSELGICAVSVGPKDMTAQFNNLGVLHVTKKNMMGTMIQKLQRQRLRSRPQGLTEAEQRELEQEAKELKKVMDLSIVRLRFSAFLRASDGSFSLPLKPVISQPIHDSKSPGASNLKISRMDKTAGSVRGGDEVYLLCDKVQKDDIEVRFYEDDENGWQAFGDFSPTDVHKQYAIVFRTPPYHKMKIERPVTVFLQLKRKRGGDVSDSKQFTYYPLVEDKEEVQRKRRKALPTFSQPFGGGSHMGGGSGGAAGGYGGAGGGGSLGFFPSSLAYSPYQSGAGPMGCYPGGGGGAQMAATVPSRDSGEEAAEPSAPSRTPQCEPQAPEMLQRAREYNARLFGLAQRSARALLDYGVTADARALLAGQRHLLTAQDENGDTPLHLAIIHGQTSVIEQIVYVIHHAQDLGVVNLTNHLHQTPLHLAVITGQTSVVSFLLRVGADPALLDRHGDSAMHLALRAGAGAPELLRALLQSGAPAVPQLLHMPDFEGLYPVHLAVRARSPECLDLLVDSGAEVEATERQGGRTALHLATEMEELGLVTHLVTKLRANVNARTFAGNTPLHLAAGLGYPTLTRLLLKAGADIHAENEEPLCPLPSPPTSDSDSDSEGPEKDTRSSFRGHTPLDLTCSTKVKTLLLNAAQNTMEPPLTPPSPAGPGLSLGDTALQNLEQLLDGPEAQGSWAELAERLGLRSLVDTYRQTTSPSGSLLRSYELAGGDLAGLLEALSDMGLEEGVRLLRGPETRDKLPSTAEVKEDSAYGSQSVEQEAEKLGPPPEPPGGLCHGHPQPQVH
# T1 sequence (Q04206 whole entry, looked up): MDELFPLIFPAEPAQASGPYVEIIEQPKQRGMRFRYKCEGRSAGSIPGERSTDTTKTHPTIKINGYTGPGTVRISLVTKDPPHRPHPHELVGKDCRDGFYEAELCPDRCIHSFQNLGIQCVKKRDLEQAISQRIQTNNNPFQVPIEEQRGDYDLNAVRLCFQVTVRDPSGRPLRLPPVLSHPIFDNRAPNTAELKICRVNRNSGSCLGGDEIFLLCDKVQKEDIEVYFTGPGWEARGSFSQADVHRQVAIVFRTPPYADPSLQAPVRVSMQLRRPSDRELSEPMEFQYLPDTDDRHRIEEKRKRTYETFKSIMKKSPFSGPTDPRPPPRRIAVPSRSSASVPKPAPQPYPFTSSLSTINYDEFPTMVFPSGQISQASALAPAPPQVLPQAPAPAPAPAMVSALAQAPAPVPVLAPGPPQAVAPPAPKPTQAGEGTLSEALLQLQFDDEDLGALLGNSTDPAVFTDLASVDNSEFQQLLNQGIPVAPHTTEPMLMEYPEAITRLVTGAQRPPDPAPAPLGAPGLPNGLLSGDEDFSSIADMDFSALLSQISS
Compound,IC50 (HepG2 [1]) [µM],also measured
Cc1ccc2oc(=O)cc(CSC(=S)N(C)C)c2c1,65.5,
CCOC(=O)Nc1ccc2c(CSC(=S)N(C)C)cc(=O)oc2c1,66.3,
O=c1cc(CSC(=S)N2CCCC2)c2ccc(F)cc2o1,62.5,
O=c1cc(CSC(=S)N2CCCC2)c2ccc(Cl)cc2o1,60.8,
O=c1cc(CSC(=S)N2CCCC2)c2ccc3ccccc3c2o1,62.1,
COC(=O)Nc1ccc2c(CSC(=S)N(C)C)cc(=O)oc2c1,61.4,
COc1ccc2oc(=O)cc(CSC(=S)N3CCCC3)c2c1,53.5,
O=c1cc(CSC(=S)N2CCCC2)c2cc(F)ccc2o1,66.7,
COc1ccc2oc(=O)cc(CSC(=S)N(C)C)c2c1,60.4,
CCOC(=O)Nc1ccc2c(CSC(=S)N3CCCC3)cc(=O)oc2c1,14.8,Activity [2]: Active; Activity [3]: Active; Activity (HepG2 [4]): Active; Activity (Huh-7): Dose-dependent effect; Activity (HepG2 [1]): Dose-dependent effect; Activity [5]: Active; Activity (PLC-PRF-5): Dose-dependent effect; Activity [6]: tde; Activity (HepG2 [7]): Active; Activity [8]: Non-toxic; Activity [9]: Active; Activity (HepG2 [10]): tde; Activity [11]: Active; Activity (HepG2 [12]): Active
CN(C)C(=S)SCc1cc(=O)oc2c1ccc1ccccc12,63.9,
CN(C)C(=S)SCc1cc(=O)oc2ccc(F)cc12,58.6,
COc1ccc2c(CSC(=S)N3CCCC3)cc(=O)oc2c1,61.5,
Cc1cc(C)c2c(CSC(=S)N(C)C)cc(=O)oc2c1,62.8,
